Key:
[1] = target: Prothrombin (Homo sapiens) (UniProt P00734); experiment: Apparent association constant against Coagulation factor II
Outline: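 Human α-thrombin, 5.9 nM, with chromogenic substrate Bz-Phe-Val-Arg-pNA at 0.2 mM. Uses the same general protocol as the fXa assay: pNA release read at 405 nm, with inhibitors auto-diluted in triplicate. Apparent Kass = [Eb]/[Ef][Io−Ib] at concentrations giving 20–80% inhibition. Values are mean ± SD when n≥3 and the average when n=2.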

[2] = target: Coagulation factor X (Homo sapiens) (UniProt P00742); experiment: Apparent association constant against coagulation factor X
Outline: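 Purchased human fXa, 3.2 nM final, in buffer of 0.06 M tris, 0.3 M NaCl, pH 7.4, with 1 mg/mL HSA in the enzyme diluent. Inhibitor is added in MeOH at 4–8 concentrations in triplicate, then Bz-Ile-Glu-Gly-Arg-pNA (0.3 mM stock in water) starts the reaction. Hydrolysis is read at 405 nm. Free and bound enzyme come from standard curves. Apparent Kass = [Eb]/[Ef][Io−Ib] at 20–80% inhibition.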

Sequence of Coagulation factor X (Homo sapiens) (P00742 41-179 limits assumed): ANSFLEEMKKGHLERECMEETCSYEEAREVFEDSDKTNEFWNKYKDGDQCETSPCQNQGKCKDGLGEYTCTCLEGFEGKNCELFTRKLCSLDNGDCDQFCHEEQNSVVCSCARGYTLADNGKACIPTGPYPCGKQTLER
Sequence of Coagulation factor X (Homo sapiens) (P00742 235-488 limits assumed): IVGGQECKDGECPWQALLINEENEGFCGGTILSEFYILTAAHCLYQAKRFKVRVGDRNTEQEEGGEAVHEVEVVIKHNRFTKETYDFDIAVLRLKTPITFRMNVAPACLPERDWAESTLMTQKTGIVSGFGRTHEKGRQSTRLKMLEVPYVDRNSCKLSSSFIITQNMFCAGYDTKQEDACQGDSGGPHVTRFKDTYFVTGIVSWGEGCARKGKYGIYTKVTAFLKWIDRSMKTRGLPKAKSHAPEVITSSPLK

Row | SMILES | K ass [1] | K ass [2]
1 | CCc1ccc(C(=O)Nc2cc(O)ccc2NC(=O)c2ccc(OC)cc2)cc1 | 40000 l M-1 | 2.68e+06 l M-1
2 | COc1ccc(C(=O)Nc2c(OC)ccc(OC)c2NC(=O)c2ccc(OC)cc2)cc1 | 10000 l M-1 | 770000 l M-1
3 | COc1ccc(C(=O)Nc2ccccc2NC(=O)c2ccc(C(=O)C(F)(F)F)cc2)cc1 | 0 l M-1 | 10000 l M-1
4 | COc1ccc(C(=O)Nc2ccc(C)cc2NC(=O)c2ccc(OC)cc2)cc1 | 20000 l M-1 | 450000 l M-1
5 | COc1cccc(C(=O)Nc2ccccc2NC(=O)c2ccc(C(C)(C)C)cc2)c1 | 0 l M-1 | 20000 l M-1
6 | COc1ccc(C(=O)Nc2ccc(C(=O)O)cc2NC(=O)c2ccc(OC)cc2)cc1 | 20000 l M-1 | 320000 l M-1
7 | COc1ccc(C(=O)Nc2ccccc2NC(=O)c2ccc(C(C)C)cc2)cc1 | 80000 l M-1 | 4.91e+06 l M-1
8 | COc1ccc(C(=O)Nc2ccccc2NC(=O)c2ccc(S(=O)(=O)N(C)C)cc2)cc1 | 0 l M-1 | 660000 l M-1
9 | COc1ccc(C(=O)Nc2ccccc2NC(=O)c2ccc(OC)cc2Cl)cc1 | 30000 l M-1 | 710000 l M-1
10 | COc1ccc(C(=O)Nc2ccc(OC)cc2NC(=O)c2ccc(OC)cc2)cc1 |  | 1.25e+06 l M-1
11 | COc1ccc(C(=O)Nc2cccc(O)c2NC(=O)c2ccc(OC)cc2)cc1 | 10000 l M-1 | 450000 l M-1
12 | CCCOc1ccc(C(=O)Nc2ccccc2NC(=O)c2ccc(OC)cc2)cc1 | 0 l M-1 | 440000 l M-1
13 | CCCCCCOc1ccc(C(=O)Nc2ccccc2NC(=O)c2ccc(OC)cc2)cc1 | 0 l M-1 | 0 l M-1
14 | COc1ccc(C(=O)Nc2ccc(NS(C)(=O)=O)cc2NC(=O)c2ccc(C(C)(C)C)cc2)cc1 | 110000 l M-1 | 7.65e+06 l M-1
15 | COc1ccc(C(=O)Nc2ccccc2NC(=O)c2ccc(OC(C)(C)C)cc2)cc1 | 10000 l M-1 | 820000 l M-1
16 | COc1ccc(C(=O)Nc2cccc(NC(=O)c3ccc(OC)cc3)c2)cc1 | 0 l M-1 | 0 l M-1
17 | CCCCOc1ccc(C(=O)Nc2ccccc2NC(=O)c2ccc(OC)cc2)cc1 | 0 l M-1 | 80000 l M-1
18 | COc1ccc(C(=O)Nc2ccccc2NC(=O)c2ccc(Oc3ccccc3)cc2)cc1 | 0 l M-1 | 290000 l M-1
19 | COc1ccc(C(=O)Nc2ccccc2NC(=O)c2ccc(C(C)(C)C)cc2)cc1 | 50000 l M-1 | 7.31e+06 l M-1
20 | COc1ccc(C(=O)Nc2ccc(C(=O)O)cc2NC(=O)c2ccc(C(C)(C)C)cc2)cc1 | 70000 l M-1 | 1.28e+07 l M-1
21 | COc1ccc(C(=O)Nc2ccc(O)cc2NC(=O)c2ccc(OC)cc2)cc1 | 20000 l M-1 | 640000 l M-1
22 | COc1ccc(C(=O)Nc2ccccc2NC(=O)c2ccc(N(C)C)cc2)cc1 | 50000 l M-1 | 1.69e+07 l M-1
23 | CCc1ccc(C(=O)Nc2ccccc2NC(=O)c2ccc(C(C)(C)C)cc2)cc1 | 0 l M-1 | 10000 l M-1
24 | CCOc1ccc(C(=O)Nc2ccccc2NC(=O)c2ccc(OC)cc2)cc1 | 0 l M-1 | 640000 l M-1
25 | COc1ccc(C(=O)Nc2cc(C(=O)O)ccc2NC(=O)c2ccc(C(C)(C)C)cc2)cc1 | 80000 l M-1 | 3.99e+06 l M-1
26 | CC(C)(C)c1ccc(C(=O)Nc2ccccc2NC(=O)c2ccccc2)cc1 | 70000 l M-1 | 380000 l M-1

The remaining lines, values ahead:

Row | K ass [1] | K ass [2] | SMILES
27 | 0 l M-1 | 530000 l M-1 | COc1ccc(C(=O)Nc2ccccc2NC(=O)c2ccc(S(C)(=O)=O)cc2)cc1
28 | 50000 l M-1 | 2.92e+06 l M-1 | CC(C)(C)c1ccc(C(=O)Nc2ccccc2NC(=O)c2ccc(Cl)cc2)cc1
29 | 0 l M-1 | 560000 l M-1 | C=Cc1cccc(C(=O)Nc2ccccc2NC(=O)c2ccc(C(C)(C)C)cc2)c1
30 | 0 l M-1 | 1.1e+06 l M-1 | COc1ccc(C(=O)Nc2ccccc2NC(=O)c2ccc(-c3ccccc3)cc2)cc1
31 | 0 l M-1 | 0 l M-1 | CC(C)(C)c1ccc(C(=O)Nc2ccccc2NC(=O)c2ccc(OC(F)(F)F)cc2)cc1
32 | 50000 l M-1 | 3.56e+06 l M-1 | COc1ccc(C(=O)Nc2cc(O)ccc2NC(=O)c2ccc(C(C)(C)C)cc2)cc1
33 |  | 420000 l M-1 | COc1ccc(C(=O)Nc2ccc(Cl)cc2NC(=O)c2ccc(OC)cc2)cc1
34 | 40000 l M-1 | 1.19e+06 l M-1 | COc1ccc(C(=O)Nc2ccccc2NC(=O)c2ccc(OC(C)C)cc2)cc1
35 | 0 l M-1 | 510000 l M-1 | CC(C)(C)c1ccc(C(=O)Nc2ccccc2NC(=O)c2ccc(F)cc2)cc1
36 | 10000 l M-1 | 3.05e+06 l M-1 | C=Cc1ccc(C(=O)Nc2ccccc2NC(=O)c2ccc(C(C)(C)C)cc2)cc1
37 | 0 l M-1 | 280000 l M-1 | Cc1ccc(C(=O)Nc2ccccc2NC(=O)c2ccc(C(C)(C)C)cc2)cc1
38 | 20000 l M-1 | 520000 l M-1 | COc1ccc(C(=O)Nc2ccccc2NC(=O)c2ccc(OC)cc2OC)cc1
39 | 20000 l M-1 | 2.35e+06 l M-1 | COc1ccc(C(=O)Nc2ccccc2NC(=O)c2ccc(C(C)(C)OC)cc2)cc1
40 | 0 l M-1 | 20000 l M-1 | COc1ccc(C(=O)Nc2ccccc2N(C)C(=O)c2ccc(OC)cc2)cc1
41 | 20000 l M-1 | 1.63e+06 l M-1 | COc1ccc(C(=O)Nc2ccccc2NC(=O)c2ccc(SC)cc2)cc1
42 | 50000 l M-1 | 2.55e+07 l M-1 | COc1ccc(C(=O)Nc2ccc(O)cc2NC(=O)c2ccc(N(C)C)cc2)cc1
43 | 20000 l M-1 | 840000 l M-1 | COc1ccc(C(=O)Nc2ccccc2NC(=O)c2ccc(OC)cc2)cc1
44 | 0 l M-1 | 430000 l M-1 | COc1ccc(C(=O)Nc2ccccc2NC(=O)c2ccc([S+](C)[O-])cc2)cc1 (stereo not drawn)
45 | 40000 l M-1 |  | COc1ccc(C(=O)Nc2ccc(O)cc2NC(=O)c2ccc(C(C)(C)C)cc2)cc1
46 | 130000 l M-1 | 1.3e+07 l M-1 | COc1ccc(C(=O)Nc2cc(NS(C)(=O)=O)ccc2NC(=O)c2ccc(C(C)(C)C)cc2)cc1
47 | 0 l M-1 | 0 l M-1 | COc1ccc(C(=O)N(C)c2ccccc2N(C)C(=O)c2ccc(OC)cc2)cc1
48 | 0 l M-1 | 400000 l M-1 | CC(C)(C)c1ccc(C(=O)Nc2ccccc2NC(=O)c2cccc(F)c2)cc1

Source: ChEMBL document CHEMBL1132962, “1,2-Dibenzamidobenzene inhibitors of human factor Xa” (J Med Chem, 2000)
